Published values of several laboratories.
Each line is one published result; the experiments were not run side by side.
Action: inhibitor
rep main protease: Replicase polyprotein 1ab, main protease (rep, Severe acute respiratory syndrome coronavirus 2, UniProt P0DTD1)
rep methyltransferase: Replicase polyprotein 1ab, methyltransferase (rep, Severe acute respiratory syndrome coronavirus 2, UniProt P0DTD1)
rep papain-like protease: Replicase polyprotein 1ab, papain-like protease (rep, Severe acute respiratory syndrome coronavirus 2, UniProt P0DTD1)

| SMILES | target | read-out | method | pH | IC50 |
| --- | --- | --- | --- | --- | --- |
| COC(=O)C1=C(C)NC(C)=C(C(=O)OCCN2CCN(C(c3ccccc3)c3ccccc3)CC2)C1c1cccc([N+](=O)[O-])c1 (stereo not drawn) | rep main protease | enzyme activity | luciferase |  | > 240 µM |
| Oc1c(Cl)cc(Cl)c(Cl)c1Cc1c(O)c(Cl)cc(Cl)c1Cl | rep methyltransferase | enzyme activity |  |  | 8.65 µM |
| CCOc1nc2cccc(C(=O)O)c2n1Cc1ccc(-c2ccccc2-c2nnn[nH]2)cc1 | rep main protease | enzyme activity |  |  | > 240 µM |
| CC[N+](C)(CC)CCC[n+]1c(-c2ccccc2)c2cc(N)ccc2c2ccc(N)cc21 | rep main protease | enzyme activity |  |  | > 20 µM |
| COc1ccc(O)c(C=NN2C(=O)c3ccccc3NC2c2cc(OC)ccc2O)c1 (stereo not drawn) | rep main protease | enzyme activity in cells |  |  | 6.5 µM |
| CN(C)[C@@H]1C(O)=C(C(N)=O)C(=O)[C@@]2(O)C(O)=C3C(=O)c4c(O)cccc4[C@@](C)(O)[C@H]3[C@H](O)[C@@H]12 | rep main protease | enzyme activity | luciferase |  | > 240 µM |
| c1ccc([Se][Se]c2ccccc2)cc1 | rep main protease | enzyme activity | FRET |  | 1.33 µM |
| Sc1ncnc2nc[nH]c12 | rep papain-like protease | enzyme activity | FRET | pH 7.5 | > 60 µM |
| Oc1ccc(O)cc1 | rep methyltransferase | enzyme activity |  |  | 12.2 µM |
| COc1ccc(-c2nc(NC(=O)c3ccc(C)c(F)c3)n[nH]2)cc1OC | rep main protease | enzyme activity |  |  | 0.47 µM |
| O=C(NC[C@@H]1c2ccccc2CCN1C(=O)/C=C/c1cn[nH]c1)c1cncc2ccc(F)cc12 | rep main protease | enzyme activity |  |  | 18.7 µM |
| O=C(Cn1nnc2ccccc21)Nc1ccccc1N1CCc2sccc2C1 | rep main protease | enzyme activity | FRET |  | > 100 µM |
| CC(Cc1ccc(O)c(O)c1)C(C)Cc1ccc(O)c(O)c1 (stereo not drawn) | rep methyltransferase | enzyme activity |  |  | 10.3 µM |
| COc1cc(C[C@@H](C)[C@@H](C)Cc2ccc(O)c(OC)c2)ccc1O | rep papain-like protease | enzyme activity | FRET |  | 4.24 µM |
| CC(C)[C@H](NC(=O)[C@H](CCCNC(=N)N)NC(=O)N[C@@H](Cc1ccccc1)C(=O)O)C(=O)N[C@H](C=O)CCCNC(=N)N | rep main protease | enzyme activity | FRET |  | 48.6 µM |
| COCCn1c2c([n+](Cc3cnccn3)c1C)C(=O)c1ccccc1C2=O | rep papain-like protease | enzyme activity | FRET | pH 7.5 | 20.2 µM |
| CN(C(=O)[C@H](Cc1ccccc1)NC(=O)[C@@H](NC(=O)OCc1ccccc1)C(C)(C)C)N(C#N)CCC(N)=O | rep main protease | enzyme activity |  |  | 0.236 µM |
| Clc1ccc(C(Cn2ccnc2)OCc2csc3c(Cl)cccc23)c(Cl)c1 (stereo not drawn) | rep main protease | enzyme activity in cells |  |  | 7.45 µM |
| Cc1nn(-c2ccc(Cl)cc2)c2c1C(c1ccc(Cl)c(Cl)c1)C(C#N)=C(N)O2 (stereo not drawn) | rep main protease | enzyme activity |  |  | 100 µM |
| N#Cc1c(N)[nH]c2cc(/C=C/c3cccc(F)c3)ccc12 | rep papain-like protease | enzyme activity | fluorescence |  | > 100 µM |
| CCOc1ccc(Nc2nc(-c3c(C)nc4ccccn34)cs2)cc1 | rep main protease | enzyme activity |  |  | 5.05 µM |
| Cc1ccc2[nH]ncc2c1C(=O)NC[C@H]1Cc2ccccc2CN1C(=O)C[C@H](C)c1ccco1 | rep main protease | enzyme activity |  |  | 56.9 µM |
| O=C(O)c1nnn(-c2nccs2)c1-c1ccc2c(c1)OCO2 | rep methyltransferase | enzyme activity |  |  | 55.8 µM |

| SMILES | target | read-out | method | pH | IC50 |
| --- | --- | --- | --- | --- | --- |
| Cc1c(O)cccc1C(=O)N[C@@H](CSc1ccccc1)[C@H](O)CN1C[C@H]2CCCC[C@H]2C[C@H]1C(=O)NC(C)(C)C | rep main protease | enzyme activity in cells |  |  | > 10 µM |
| COC(=O)C1=C(C(=O)OC)C(c2ccc(Cl)cc2)c2sc(=O)[nH]c2S1 (stereo not drawn) | rep methyltransferase | enzyme activity |  |  | 74.9 µM |
| CC(C)c1nc(CN(C)C(=O)N[C@@H](CCN2CCOCC2)C(=O)N[C@H](CC[C@H](Cc2ccccc2)NC(=O)OCc2cncs2)Cc2ccccc2)cs1 | rep main protease | enzyme activity | luciferase |  | > 240 µM |
| Cc1ccc(-c2nc(N3CCOCC3)s[n+]2-c2ccccc2)cc1 | rep main protease | enzyme activity |  |  | 0.353 µM |
| Cc1cccc(C)c1OCC(=O)N[C@@H](Cc1ccccc1)[C@@H](O)C[C@H](Cc1ccccc1)NC(=O)[C@H](C(C)C)N1CCCNC1=O | rep main protease | enzyme activity | luciferase |  | > 240 µM |
| Nc1nc2nc[nH]c2c(=S)[nH]1 | rep papain-like protease | enzyme activity | FRET | pH 7.5 | > 60 µM |
| O=C(CC1Sc2ncnn2C1=O)Nc1ccc(Br)cc1 (stereo not drawn) | rep main protease | enzyme activity | fluorescence |  | > 20 µM |
| CN(C(=O)[C@H](Cc1ccccc1)NC(=O)OCc1ccccc1)N(C#N)CCC(N)=O | rep main protease | enzyme activity |  |  | 2.33 µM |
| O=c1oc2c(O)c(O)cc3c(=O)oc4c(O)c(O)cc1c4c23 | rep methyltransferase | enzyme activity |  |  | 22.9 µM |
| CCN(CC)S(=O)(=O)c1cccc(-n2sc3ccccc3c2=O)c1 | rep main protease | enzyme activity |  |  | > 20 µM |
| CCOC(=O)c1c(NC(=O)c2ccc3c(c2)CC(c2ccccc2)OC3=O)sc(C)c1C (stereo not drawn) | rep methyltransferase | enzyme activity |  |  | 47.9 µM |
| CCc1ccc(/C=C/C(=O)Nc2ccc(C(C)=O)cc2)o1 | rep main protease | enzyme activity |  |  | 5 µM |
| N#CC(C(N)=O)=C1Oc2c(cc(O)cc2-c2ccc(Cl)c(Cl)c2)S1 | rep methyltransferase | enzyme activity |  |  | 45 µM |
| O=C(NCCCNc1nc(Nc2cccc(NC(=O)N3CCCC3)c2)ncc1I)c1cccs1 | rep main protease | enzyme activity |  |  | 8.7 µM |
| CC(=O)N[C@@H](CS)C(=O)O | rep papain-like protease | enzyme activity |  |  | > 150 µM |
| Oc1ccc2ccccc2c1SSc1c(O)ccc2ccccc12 | rep main protease | enzyme activity |  |  | 0.5 µM |
| Cc1nocc1C(=O)N1Cc2ccccc2[C@@H](CNC(=O)c2cncc3ccc(F)cc23)C1 | rep main protease | enzyme activity |  |  | 56.8 µM |
| COC(=O)N[C@H](C(=O)N[C@@H](Cc1ccccc1)[C@@H](O)CN(Cc1ccc(-c2ccccn2)cc1)NC(=O)[C@@H](NC(=O)OC)C(C)(C)C)C(C)(C)C | rep main protease | enzyme activity | luciferase |  | > 240 µM |
| COc1cc(C[C@@H](C)[C@@H](C)Cc2cc(O)c(OC)c(OC)c2)cc(O)c1OC | rep main protease | enzyme activity | FRET |  | 3.07 µM |
| CCOc1cc(C(Nc2cc(C)ccn2)c2ccc3cccnc3c2O)ccc1OC (stereo not drawn) | rep main protease | enzyme activity |  |  | 0.27 µM |
| O=C1c2ccccc2NC(c2cc(Cl)ccc2O)N1N=Cc1cc(Cl)ccc1O (stereo not drawn) | rep main protease | enzyme activity in cells |  |  | 10 µM |
| C[C@H]1[C@H](OC(=O)CCC(=O)O)O[C@@H]2O[C@@]3(C)CC[C@H]4[C@H](C)CC[C@@H]1[C@@]24OO3 | rep main protease | enzyme activity in cells |  |  | 2.41 µM |
